Positions count from the first letter of the chain named.
How the values were obtained:
Details in all cases: stereoisomer not certain
OR6K3 (Homo sapiens) = target: T1, OR6K3 (Homo sapiens) (UniProt Q8NGY3)
T1 sequence (whole entry): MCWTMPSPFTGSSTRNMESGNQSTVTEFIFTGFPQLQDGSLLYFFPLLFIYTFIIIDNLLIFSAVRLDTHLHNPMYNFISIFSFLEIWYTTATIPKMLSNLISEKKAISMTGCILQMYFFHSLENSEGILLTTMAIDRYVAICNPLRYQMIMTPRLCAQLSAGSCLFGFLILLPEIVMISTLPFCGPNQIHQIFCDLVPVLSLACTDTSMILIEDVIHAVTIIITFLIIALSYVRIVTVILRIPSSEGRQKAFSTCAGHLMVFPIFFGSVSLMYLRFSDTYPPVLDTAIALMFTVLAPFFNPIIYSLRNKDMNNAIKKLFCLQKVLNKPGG
Summary of the method: (§1)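 Assay methods differ from source to source, frequently being transient luciferase assays in mammalian cell lines. For each receptor–molecule pair, the label responsive (active) applies when the original authors judged the measured signal statistically different from baseline, and non-responsive (inactive) applies otherwise.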

OR6K6 (Homo sapiens) = target: T2, OR6K6 (Homo sapiens) (UniProt Q8NGW6)
T2 sequence (whole entry): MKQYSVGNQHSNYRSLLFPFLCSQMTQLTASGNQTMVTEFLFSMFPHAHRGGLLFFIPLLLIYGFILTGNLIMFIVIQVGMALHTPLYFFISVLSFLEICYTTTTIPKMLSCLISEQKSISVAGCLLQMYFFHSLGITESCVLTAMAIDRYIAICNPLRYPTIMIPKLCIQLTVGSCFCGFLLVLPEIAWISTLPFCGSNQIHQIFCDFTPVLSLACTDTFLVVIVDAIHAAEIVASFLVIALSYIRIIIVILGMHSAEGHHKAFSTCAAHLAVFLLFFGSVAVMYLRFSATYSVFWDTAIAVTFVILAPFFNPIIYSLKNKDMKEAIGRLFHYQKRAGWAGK
Summary of the method: as §1

OR6M1 (Homo sapiens) = target: T3, OR6M1 (Homo sapiens) (UniProt Q8NGM8)
T3 sequence (whole entry): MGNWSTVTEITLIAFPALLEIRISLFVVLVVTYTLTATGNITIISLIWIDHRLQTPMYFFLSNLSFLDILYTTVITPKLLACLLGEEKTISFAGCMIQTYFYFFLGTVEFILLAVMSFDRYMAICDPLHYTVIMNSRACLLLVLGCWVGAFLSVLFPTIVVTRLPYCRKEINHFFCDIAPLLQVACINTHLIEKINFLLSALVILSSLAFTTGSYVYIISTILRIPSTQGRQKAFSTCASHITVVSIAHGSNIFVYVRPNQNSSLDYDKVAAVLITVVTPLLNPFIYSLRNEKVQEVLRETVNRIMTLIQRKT
Summary of the method: as §1

OR6N1 (Homo sapiens) = target: T4, OR6N1 (Homo sapiens) (UniProt Q8NGY5)
T4 sequence (whole entry): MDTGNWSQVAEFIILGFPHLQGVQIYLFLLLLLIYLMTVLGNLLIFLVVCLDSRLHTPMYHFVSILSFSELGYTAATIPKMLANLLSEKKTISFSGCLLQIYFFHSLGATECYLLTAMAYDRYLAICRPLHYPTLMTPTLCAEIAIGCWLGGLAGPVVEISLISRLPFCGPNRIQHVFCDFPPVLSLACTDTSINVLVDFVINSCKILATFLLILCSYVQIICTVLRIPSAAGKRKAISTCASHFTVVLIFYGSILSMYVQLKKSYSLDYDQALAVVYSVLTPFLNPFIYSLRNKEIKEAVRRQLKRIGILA
Summary of the method: as §1

OR6N2 (Homo sapiens) = target: T5, OR6N2 (Homo sapiens) (UniProt Q8NGY6)
T5 sequence (whole entry): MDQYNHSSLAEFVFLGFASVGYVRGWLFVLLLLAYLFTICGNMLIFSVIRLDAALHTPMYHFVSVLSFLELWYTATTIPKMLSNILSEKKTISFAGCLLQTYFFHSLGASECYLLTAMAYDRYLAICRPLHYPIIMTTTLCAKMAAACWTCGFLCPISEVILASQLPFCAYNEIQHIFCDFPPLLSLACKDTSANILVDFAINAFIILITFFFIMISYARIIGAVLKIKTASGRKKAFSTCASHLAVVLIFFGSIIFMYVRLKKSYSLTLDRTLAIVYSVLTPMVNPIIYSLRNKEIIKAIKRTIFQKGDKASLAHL
Summary of the method: as §1

OR6P1 (Homo sapiens) = target: T6, OR6P1 (Homo sapiens) (UniProt Q8NGX9)
T6 sequence (whole entry): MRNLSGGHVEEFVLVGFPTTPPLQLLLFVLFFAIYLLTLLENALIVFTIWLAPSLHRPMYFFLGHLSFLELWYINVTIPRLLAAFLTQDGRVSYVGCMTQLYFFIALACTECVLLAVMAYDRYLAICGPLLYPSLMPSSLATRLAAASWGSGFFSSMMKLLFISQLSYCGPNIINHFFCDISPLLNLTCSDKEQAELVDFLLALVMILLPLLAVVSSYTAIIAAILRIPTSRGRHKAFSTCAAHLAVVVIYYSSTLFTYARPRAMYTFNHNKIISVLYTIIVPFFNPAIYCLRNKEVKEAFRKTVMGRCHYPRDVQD
Summary of the method: as §1

OR6Q1 (Homo sapiens) = target: T7, OR6Q1 (Homo sapiens) (UniProt Q8NGQ2)
T7 sequence (whole entry): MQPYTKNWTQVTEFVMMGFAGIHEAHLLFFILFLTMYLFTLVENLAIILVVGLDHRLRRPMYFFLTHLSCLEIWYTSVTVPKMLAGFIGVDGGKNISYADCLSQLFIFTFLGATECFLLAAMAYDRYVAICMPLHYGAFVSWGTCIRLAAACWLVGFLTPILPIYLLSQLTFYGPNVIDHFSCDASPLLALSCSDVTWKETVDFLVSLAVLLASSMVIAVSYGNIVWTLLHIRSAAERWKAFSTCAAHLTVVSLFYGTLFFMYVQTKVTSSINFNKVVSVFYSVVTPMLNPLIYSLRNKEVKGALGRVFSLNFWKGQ
Summary of the method: as §1

OR6S1 (Homo sapiens) = target: T8, OR6S1 (Homo sapiens) (UniProt Q8NH40)
T8 sequence (whole entry): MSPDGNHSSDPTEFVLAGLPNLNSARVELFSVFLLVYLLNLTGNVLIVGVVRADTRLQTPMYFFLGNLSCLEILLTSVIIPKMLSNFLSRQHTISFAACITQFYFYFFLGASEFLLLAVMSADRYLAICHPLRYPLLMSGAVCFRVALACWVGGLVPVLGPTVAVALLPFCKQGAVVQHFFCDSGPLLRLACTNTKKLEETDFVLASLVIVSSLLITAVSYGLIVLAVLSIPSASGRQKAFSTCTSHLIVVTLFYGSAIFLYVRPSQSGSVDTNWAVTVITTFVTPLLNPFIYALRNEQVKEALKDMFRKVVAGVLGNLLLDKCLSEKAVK
Summary of the method: as §1

OR6T1 (Homo sapiens) = target: T9, OR6T1 (Homo sapiens) (UniProt Q8NGN1)
T9 sequence (whole entry): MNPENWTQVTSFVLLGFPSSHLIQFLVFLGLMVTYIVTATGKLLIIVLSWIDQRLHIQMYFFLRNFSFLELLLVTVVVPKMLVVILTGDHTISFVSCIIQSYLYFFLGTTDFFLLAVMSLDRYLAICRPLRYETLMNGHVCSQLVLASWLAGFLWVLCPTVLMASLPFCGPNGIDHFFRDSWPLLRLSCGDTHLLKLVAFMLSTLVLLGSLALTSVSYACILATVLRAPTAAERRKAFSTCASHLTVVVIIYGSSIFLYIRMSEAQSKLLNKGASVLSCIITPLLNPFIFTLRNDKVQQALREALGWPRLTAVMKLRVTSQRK
Summary of the method: as §1

OR6V1 (Homo sapiens) = target: T10, OR6V1 (Homo sapiens) (UniProt Q8N148)
T10 sequence (whole entry): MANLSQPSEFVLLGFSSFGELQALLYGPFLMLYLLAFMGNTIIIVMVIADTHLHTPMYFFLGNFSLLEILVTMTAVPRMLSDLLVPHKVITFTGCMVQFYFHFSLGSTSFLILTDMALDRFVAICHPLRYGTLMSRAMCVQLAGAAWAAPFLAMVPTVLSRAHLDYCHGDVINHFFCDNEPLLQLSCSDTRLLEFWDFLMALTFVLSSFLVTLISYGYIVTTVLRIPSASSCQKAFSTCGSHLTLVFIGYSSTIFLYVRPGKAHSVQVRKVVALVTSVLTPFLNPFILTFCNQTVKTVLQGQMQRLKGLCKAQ
Summary of the method: as §1

OR6X1 (Homo sapiens) = target: T11, OR6X1 (Homo sapiens) (UniProt Q8NH79)
T11 sequence (whole entry): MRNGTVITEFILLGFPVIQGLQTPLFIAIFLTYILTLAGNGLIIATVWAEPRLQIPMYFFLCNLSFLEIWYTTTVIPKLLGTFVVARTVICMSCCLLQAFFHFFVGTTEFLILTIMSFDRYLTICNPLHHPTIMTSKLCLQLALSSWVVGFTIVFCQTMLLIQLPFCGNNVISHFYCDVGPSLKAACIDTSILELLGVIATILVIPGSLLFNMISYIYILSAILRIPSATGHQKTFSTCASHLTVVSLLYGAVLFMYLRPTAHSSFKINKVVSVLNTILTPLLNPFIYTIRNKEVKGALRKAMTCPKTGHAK
Summary of the method: as §1

OR6Y1 (Homo sapiens) = target: T12, OR6Y1 (Homo sapiens) (UniProt Q8NGX8)
T12 sequence (whole entry): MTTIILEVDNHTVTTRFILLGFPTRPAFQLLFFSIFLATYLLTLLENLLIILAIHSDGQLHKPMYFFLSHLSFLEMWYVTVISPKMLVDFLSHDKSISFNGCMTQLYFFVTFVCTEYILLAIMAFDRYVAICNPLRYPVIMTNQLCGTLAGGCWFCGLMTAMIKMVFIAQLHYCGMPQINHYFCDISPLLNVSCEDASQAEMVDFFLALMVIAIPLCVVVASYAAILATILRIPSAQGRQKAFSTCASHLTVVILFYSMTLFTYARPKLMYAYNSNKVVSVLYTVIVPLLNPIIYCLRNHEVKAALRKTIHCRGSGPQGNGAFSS
Summary of the method: as §1

OR7A10 (Homo sapiens) = target: T13, OR7A10 (Homo sapiens) (UniProt O76100)
T13 sequence (whole entry): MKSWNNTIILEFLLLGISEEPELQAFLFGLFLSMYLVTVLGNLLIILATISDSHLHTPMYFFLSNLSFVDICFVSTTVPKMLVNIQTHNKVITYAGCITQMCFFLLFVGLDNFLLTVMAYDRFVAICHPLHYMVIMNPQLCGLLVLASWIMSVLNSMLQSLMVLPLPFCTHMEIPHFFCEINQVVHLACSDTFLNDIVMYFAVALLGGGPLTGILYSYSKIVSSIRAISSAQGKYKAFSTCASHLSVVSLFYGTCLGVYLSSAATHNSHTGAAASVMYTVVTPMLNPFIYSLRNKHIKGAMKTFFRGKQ
Summary of the method: as §1

OR7A17 (Homo sapiens) = target: T14, OR7A17 (Homo sapiens) (UniProt O14581)
T14 sequence (whole entry): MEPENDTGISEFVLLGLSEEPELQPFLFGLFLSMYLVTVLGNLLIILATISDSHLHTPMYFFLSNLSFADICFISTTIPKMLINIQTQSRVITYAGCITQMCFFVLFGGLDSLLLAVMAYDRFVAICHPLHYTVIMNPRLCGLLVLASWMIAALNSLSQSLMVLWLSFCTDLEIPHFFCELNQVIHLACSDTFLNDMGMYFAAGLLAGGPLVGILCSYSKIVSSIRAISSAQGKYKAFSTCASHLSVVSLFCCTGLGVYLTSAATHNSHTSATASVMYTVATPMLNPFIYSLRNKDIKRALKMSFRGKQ
Summary of the method: as §1

OR7A5 (Homo sapiens) = target: T15, OR7A5 (Homo sapiens) (UniProt Q15622)
T15 sequence (whole entry): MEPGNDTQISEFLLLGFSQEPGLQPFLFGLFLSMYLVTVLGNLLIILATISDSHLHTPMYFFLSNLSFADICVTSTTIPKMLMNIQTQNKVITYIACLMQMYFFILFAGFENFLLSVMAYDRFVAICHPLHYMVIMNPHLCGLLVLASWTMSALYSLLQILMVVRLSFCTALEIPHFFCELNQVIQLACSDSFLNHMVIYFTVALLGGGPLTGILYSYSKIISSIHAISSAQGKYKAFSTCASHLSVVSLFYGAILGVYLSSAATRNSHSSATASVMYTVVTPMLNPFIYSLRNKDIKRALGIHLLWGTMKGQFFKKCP
Summary of the method: as §1

OR6K3 = system: T16, OR6K3
T16 sequence (whole entry): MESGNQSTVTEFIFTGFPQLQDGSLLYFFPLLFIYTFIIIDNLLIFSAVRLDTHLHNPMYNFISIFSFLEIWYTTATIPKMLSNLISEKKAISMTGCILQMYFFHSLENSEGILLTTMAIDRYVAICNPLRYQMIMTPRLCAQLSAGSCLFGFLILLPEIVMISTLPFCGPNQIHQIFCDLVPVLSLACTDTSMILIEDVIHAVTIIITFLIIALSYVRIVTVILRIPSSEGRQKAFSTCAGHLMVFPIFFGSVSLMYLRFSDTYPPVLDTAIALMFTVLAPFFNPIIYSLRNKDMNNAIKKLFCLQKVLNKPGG
Summary of the method: as §1

OR6M1 R224C = system: T17, OR6M1 R224C
T17 sequence (whole entry): T3 sequence (whole entry) with R224C
Summary of the method: as §1

OR6M1 T276K = system: T18, OR6M1 T276K
T18 sequence (whole entry): T3 sequence (whole entry) with T276K
Summary of the method: as §1

OR6S1 T42I V156I = system: T19, OR6S1 T42I V156I
T19 sequence (whole entry): T8 sequence (whole entry) with T42I, V156I
Summary of the method: as §1

OR6T1 N2D = system: T20, OR6T1 N2D
T20 sequence (whole entry): T9 sequence (whole entry) with N2D
Summary of the method: as §1

Measured: odorant receptor agonist call

CC(CO)CS (centres undefined)
inactive: OR6K3 (Homo sapiens) | OR6K6 (Homo sapiens) | OR6M1 (Homo sapiens) | OR6N1 (Homo sapiens) | OR6N2 (Homo sapiens) | OR6P1 (Homo sapiens) | OR6Q1 (Homo sapiens) | OR6S1 (Homo sapiens) | OR6T1 (Homo sapiens) | OR6V1 (Homo sapiens) | OR6X1 (Homo sapiens) | OR6Y1 (Homo sapiens) | OR7A10 (Homo sapiens) | OR7A17 (Homo sapiens) | OR7A5 (Homo sapiens)

CCC1OC(C)=C(O)C1=O (centres undefined)
inactive: OR6K3 | OR6K6 (Homo sapiens) | OR6M1 (Homo sapiens) | OR6M1 R224C | OR6M1 T276K | OR6N1 (Homo sapiens) | OR6N2 (Homo sapiens) | OR6P1 (Homo sapiens) | OR6Q1 (Homo sapiens) | OR6S1 (Homo sapiens) | OR6S1 T42I V156I | OR6T1 (Homo sapiens) | OR6T1 N2D | OR6V1 (Homo sapiens) | OR6X1 (Homo sapiens) | OR6Y1 (Homo sapiens) | OR7A10 (Homo sapiens) | OR7A17 (Homo sapiens) | OR7A5 (Homo sapiens)

— the M2OR odorant receptor database
